Laboratory results as given in paper PMC11959959 (Acta Pharmaceutica Sinica. B, 2024).

How the values were obtained:
[1] = tested on: B16F10 tumor-bearing mice; assay: PET/CT imaging in B16F10 tumor-bearing mice; format: in vivo; conditions: 0.5 and 1 h p.i.
Outline: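 Mice bear s.c. B16F10 allografts (1×10^6 cells, left flank), imaged at tumor volume ≥100 mm³, usually day 10. They receive 200 μCi of tracer in 100 μL normal saline by tail vein. Dynamic micro-PET/CT runs for 1 h from injection, with three mice per tracer. The PEGylated tracer also gets static scans at 0.5, 1, 5, 10 and 24 h. Data are decay-corrected and given as %ID/g.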

B16F10 cells = assay: Cell uptake assay in B16F10 cells; format: cell-based, murine; conditions: 750 kBq/mL, 5-80 min

[^64Cu]QM-2303: 64Cu-labeled PEGibody from QM-2302 PEGylated with 4-arm PEG (KSSPHSRNSGSGSGSGSGRGDSPC; NOTA conjugated to the N-terminus; thiol group of the C-terminal cysteine linked to 4-arm PEG; labelled with ^64Cu in the cell assays)
kidney accumulation [1]: comparable to that of [^64Cu]QM-2301 | cell uptake / percentage of binding to integrin α5β1 (B16F10 cells): greater percentage of binding to integrin α5β1 than [^64Cu]QM-2301 and [^64Cu]QM-2302
